Source: PubChem BioAssay
This is a sample that favours compounds with a hit; in the whole collection about 1.4% have one here.
GSK3beta inhib – human GSK3beta kinase inhibitors, primary screen, biochemical, cell-free homogeneous, HTS; Glycogen synthase kinase-3 beta (Homo sapiens), P49841; GST-GSK3beta kinase, ADP-Glo luminescence, 60 min; stronger effect = lower value; activity score (negative = inhibition), % at 10 µM; 300,000 tested, 0.038% active; AID 2097, 2009;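 active means more than half of replicate wells score below -50%, meaning over 50% inhibition versus plate controls; inconclusive means some replicates but at most half score below -50%; inactive means no replicate scores below -50%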
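Assay system: GST-tagged human GSK3beta kinase, cell-free; Input: 1.6 ng GSK3beta; Medium: Tris/MgCl2 kinase buffer; Timing: 60 min enzyme reaction, room temperature; Signal: ADP-Glo luminescence quantifying ADP generated by kinase; Evaluation: score relative to plate controls; Benchmarks: DMSO neutral wells and GW8510 at 20 µM as positive.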
GSK3A inh – blockers of GSK3A enzyme activity – biochemical, luminescence, cell-free homogeneous, HTS, primary screen. GSK-3 alpha kinase, ADP-Glo luminescence, 60 min. 320,000 tested, 0.1% active. AID 2650, 2010. inhibition, % at 10 µM. Glycogen synthase kinase-3 alpha (Homo sapiens), P49840;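 active means more than half of replicates show inhibition above 20%; inconclusive means some but at most half of replicates above 20% inhibition; inactive means no replicate shows inhibition above 20%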;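 further: GST-tagged GSK-3 alpha with peptide substrate and 25 µM ATP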
HIV Env fusion – inhibitors of HIV-1 Env-driven cell-cell fusion, primary screen, HeLa-JRFL effector, CEM21 target cells, luciferase. inhibition, % at 12.3 µM. 360,000 tested, 1.1% active. AID 651610, 2012;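 active means mean replicate inhibition score of at least 50 and every replicate individually at or above 50; inconclusive means only one of the two criteria met; inactive means mean below 50 and not all replicates reaching 50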
STK33 kinase inh – inhibitors of purified STK33 kinase, primary screen, biochemical, ADP-Glo luminescence, homogeneous, cell-free; MBP phosphorylation; inhibition, % at 10 µM; 320,000 tested, 0.073% active; AID 2661, 2010;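 active means inhibition at or above 25%, using the most active replicate where run in duplicate; inactive means inhibition below 25%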
INS-1E GSIS act – GLuc luminescence reporter in INS-1E cells, primary screen for activators of glucose-dependent secretion of insulin; activation, % at 16.6 µM; INS-1E GLuc reporter insulin secretion, 2-3 h; 370,000 tested, 0.61% active;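 active means lowest replicate activation of at least 40%, so every replicate reaches that level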
CDK5 inh – inhibitors of human CDK5/p35 kinase, primary screen, biochemical, single concentration; Cyclin-dependent kinase 5 (Homo sapiens) + Cyclin-dependent kinase 5 activator 1 (Homo …; Recombinant CDK5/p35, ADP-Glo luminescence, 60 min; inhibition, % at 10 µM; 330,000 tested, 0.01% active; AID 488839, 2010;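 active means highest replicate inhibition of at least 50% and at least 75% of replicates reaching 50%; inconclusive means only one of the two criteria met; inactive means both criteria failed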
Target sequence (Q00535 whole entry, looked up): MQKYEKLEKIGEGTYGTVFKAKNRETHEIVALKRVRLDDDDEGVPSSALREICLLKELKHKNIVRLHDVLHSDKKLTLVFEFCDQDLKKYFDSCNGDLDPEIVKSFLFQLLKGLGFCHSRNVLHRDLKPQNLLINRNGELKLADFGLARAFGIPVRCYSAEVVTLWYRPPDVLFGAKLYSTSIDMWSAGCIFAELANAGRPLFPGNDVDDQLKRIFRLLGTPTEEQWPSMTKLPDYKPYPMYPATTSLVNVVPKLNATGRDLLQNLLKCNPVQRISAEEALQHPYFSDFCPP
Target sequence (Q15078 whole entry, looked up): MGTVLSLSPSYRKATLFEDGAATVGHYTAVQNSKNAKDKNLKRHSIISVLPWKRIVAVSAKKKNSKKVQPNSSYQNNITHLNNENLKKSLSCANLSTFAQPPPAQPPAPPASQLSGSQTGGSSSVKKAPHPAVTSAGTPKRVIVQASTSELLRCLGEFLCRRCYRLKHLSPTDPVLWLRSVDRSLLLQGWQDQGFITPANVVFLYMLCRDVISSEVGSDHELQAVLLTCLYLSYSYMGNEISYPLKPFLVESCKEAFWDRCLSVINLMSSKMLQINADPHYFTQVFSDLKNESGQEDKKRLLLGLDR
Each line names hits and unclear results; the compound was inactive in the other large screens; [ ] = another dose, or the depositor's remark.

COc1ccc(-c2ccccc2[C@H]2[C@@H]3C=CC[C@@H](C)[C@@H]3C(=O)N2Cc2ccccc2)cc1	HIV Env fusion 126 (no result: GSK3beta inhib, GSK3A inh, STK33 kinase inh)
C[C@H]1CN([C@@H](C)CO)C(=O)c2cc(C#CC3CCCCC3)cnc2O[C@@H]1CN(C)Cc1ccncc1	none (no result: GSK3beta inhib, GSK3A inh, STK33 kinase inh, CDK5 inh)
COc1ccc(C2=CC3=C(Br)C(=O)C(C)(O)C(=O)C3=CO2)cc1 (configuration not stated)	STK33 kinase inh 29 (no result: HIV Env fusion, INS-1E GSIS act)
C[C@@H]1CN([C@@H](C)CO)C(=O)Cc2cc(NS(=O)(=O)c3ccccc3)ccc2O[C@@H]1CN(C)S(=O)(=O)c1ccc(F)cc1	none (no result: GSK3beta inhib, GSK3A inh, STK33 kinase inh, CDK5 inh)
Cc1nc(SCC(=O)NCc2ccco2)c2c3c(sc2n1)CCCC3	none (no result: HIV Env fusion, INS-1E GSIS act)
CC[C@@]12C(=O)N(c3cccc(Cl)c3)C(=O)N1[C@H](c1ccc(Br)cc1)[C@@H]1C(=O)N(C(C)(C)C)C(=O)[C@@H]12	HIV Env fusion 83.9
COc1cc2c(cc1OC)C(c1ccc(-c3ccc(Cl)c(Cl)c3)o1)=NCC2	HIV Env fusion 83 (no result: INS-1E GSIS act)
Fc1cccc(CN2C[C@@H]3N[C@H](C2)[C@@H]3c2ccc(-c3cccc(F)c3)cc2)c1	INS-1E GSIS act active (no result: GSK3beta inhib, GSK3A inh, HIV Env fusion, STK33 kinase inh, CDK5 inh)
OC[C@@H]1[C@H](c2ccccc2)C2(CN(CCC(F)(F)F)C2)N1Cc1cccnc1	none (no result: GSK3beta inhib, GSK3A inh, HIV Env fusion, STK33 kinase inh, CDK5 inh)
O=S(=O)(NCC1CCCO1)c1ccc(Oc2ccccc2)cc1 (configuration not stated)	HIV Env fusion 57
CCC(=O)OC1(C)C(=O)C2=COC(c3ccc(OC)cc3)=CC2=C(Br)C1=O (configuration not stated)	none
CCOC(=O)c1sc(NC(=O)c2ccco2)nc1-c1ccccc1	none
COc1ccccc1CN1C[C@@H]2C[C@@H](C3=Cc4cc(Cl)ccc4OC3)N3CCC[C@@]23C1=O	HIV Env fusion 67
C=CC[C@]12CCc3ccccc3C1N(c1ccc(C(=O)OCC)cc1)C2=O (some centres not stated)	HIV Env fusion 61 (no result: GSK3beta inhib)
Clc1ccc(CN2CCN(c3ncnc4scc(-c5cccs5)c34)CC2)cc1	HIV Env fusion 65.5 (no result: INS-1E GSIS act)
COc1ccccc1S(=O)(=O)Nc1ccc2c(c1)OC[C@@H](C)NC[C@@H](C)[C@@H](OC)CN(C)C2=O	none (no result: GSK3beta inhib, GSK3A inh, STK33 kinase inh, CDK5 inh)
C[C@H]1CCCCO[C@@H](CN(C)Cc2ccc(C(F)(F)F)cc2)[C@@H](C)CN([C@@H](C)CO)C(=O)c2cc(NC(=O)c3ccccc3)ccc2O1	HIV Env fusion 69[16.7 µM] (no result: GSK3beta inhib, GSK3A inh, STK33 kinase inh, CDK5 inh)
CCCC(=O)N1CC2(CCN(C(=O)Nc3cccc(F)c3)CC2)c2c(n(C)c3cc(OC)ccc23)[C@H]1CO	none (no result: GSK3beta inhib, GSK3A inh, HIV Env fusion, STK33 kinase inh, CDK5 inh)
CCn1c(C)cc(C(=O)CN2C(=O)c3ccccc3S2(=O)=O)c1C	HIV Env fusion 98.5 (no result: GSK3beta inhib)
Cc1ccc(S(=O)(=O)N(C)C[C@@H]2Oc3ccc(NC(=O)Nc4cccc5ccccc45)cc3CC(=O)N([C@H](C)CO)C[C@@H]2C)cc1	HIV Env fusion 56.5[16.7 µM] (no result: GSK3beta inhib, GSK3A inh, STK33 kinase inh, CDK5 inh)
Clc1ccccc1CN(Cc1ccccc1)c1ncnc2nc[nH]c12	none (no result: HIV Env fusion, INS-1E GSIS act)
Cc1nc2ccccc2c2oc(C(=O)NCc3ccc4c(c3)OCO4)cc12	HIV Env fusion 88
CC(/C=N/NC(=O)c1cccc([N+](=O)[O-])c1)=C\c1ccccc1	INS-1E GSIS act 49 (no result: GSK3beta inhib)
COc1cccc(-c2nnc3n2N=C(C(C)(C)C)CS3)c1	HIV Env fusion 112 (no result: GSK3A inh, INS-1E GSIS act)
Cc1cccc(C2(c3cccc(C)c3)CC2C(=O)Nc2ccc([N+](=O)[O-])cc2O)c1 (configuration not stated)	HIV Env fusion 75
N#C[C@H]1[C@@H](c2ccc(-c3cccc(F)c3)cc2)[C@@H](CO)N1C(=O)c1cccnc1	none (no result: GSK3beta inhib, GSK3A inh, STK33 kinase inh, CDK5 inh)
Cc1ccc(Cn2nnc3c(=O)[nH]c(C4CCN(C(=O)Cc5cccs5)CC4)nc32)cc1	none (no result: HIV Env fusion)
CCCCCCCCOC(=O)C1=C(C)Nc2nnnn2C1c1cccs1 (configuration not stated)	INS-1E GSIS act 42.6 (no result: STK33 kinase inh)
CSc1ccc(CN2C(=O)C(C)Sc3ccc(C(C)=O)cc32)cc1 (configuration not stated)	none (no result: GSK3beta inhib, GSK3A inh, STK33 kinase inh, INS-1E GSIS act, CDK5 inh)
COc1ccccc1-n1cnc2sc(C)c(C)c2c1=O	INS-1E GSIS act 59
Cc1ccc2[nH]c3c(c2c1)CCNC3=O	none
